PfGluPho inh = PfG6PD (Plasmodium falciparum) enzyme inhibition | inhibition, % at 20 µM | PfGluPho enzyme, NADPH resazurin-diaphorase fluorescence | AID 504690 | 350,000 tested, 0.78% active;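 active = inhibition reaching at least a set limit at 20 µM in the primary screen, cut at about 59% in these data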
DTT redox prof = compounds producing H2O2 with reducing agent – biochemical, NIH compound library profiling, artefact control for MLSCN library redox annotation, primary screen; DTT-dependent redox cycling H2O2, phenol red/HRP absorbance; 100% = 100 µM peroxide control, 0% = buffer; activation, % at 10 µM; 200,000 tested, 0.03% active; AID 878;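 active = activation of at least 50% relative to the plate's high and low controls in the primary single-dose screen; inactive = activation below 50%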;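 also: compound incubated with DTT at 0.8 mM final as the reducing agent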
L major viab = Leishmania major promastigote growth inhibition | Leishmania major promastigotes, resazurin fluorescence viability | inhibition, % at 10 µM | 200,000 tested, 9% active | AID 1063;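 also: promastigotes grown with compound for 44 hours at 28 °C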
G6PDH CS = inhibits Leuconostoc G6PDH, flagging false hits in G6PDH-based assays; Purified L. mesenteroides G6PDH, diaphorase/resazurin coupled fluorescence, 45 min; inhibition, % at 5 µM; 200,000 tested, 0.12% active
Diaph act CS = activates diaphorase or chemically reduces, flagging diaphorase assay artifacts. Diaphorase/resazurin coupled assay, resorufin fluorescence, 16 min; hits give high values; 1 = vehicle wells, 0 = NADH-free wells. activation factor at 20 µM. 190,000 tested, 0.005% active. AID 1229;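 active = diaphorase activity raised at least twofold by the compound at 20 µM; inactive = activation factor below 2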
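Material: purified diaphorase enzyme from Clostridium kluyveri / Medium: HEPES pH 7.4 buffer with MgCl2 and Tween 20 / Schedule: enzyme reaction of 16 min at room temperature / Measured by: resorufin fluorescence, excitation 544 nm, emission 590 nm / Evaluation: rise in resorufin formation, marking diaphorase activation or chemical reduction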
Diaphorase inh = inhibits diaphorase or chemically oxidizes, flagging diaphorase assay artifacts | diaphorase resazurin-to-resorufin fluorescence, NADH, 16 min; bacterial (C. kluyveri) enzyme, not human | inhibition, % at 20 µM | 190,000 tested, 0.69% active;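 active = primary screen inhibition at 20 µM above a set limit, cut at about 50% in these data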
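material = Clostridium kluyveri diaphorase enzyme | amount = 0.14 U/mL diaphorase, enzyme working solution | schedule = incubation 16 min, room temperature | detection = fluorescence of resorufin formed from resazurin, Ex 544/Em 590 nm | benchmarks = positive control minus NADH, DMSO neutral control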
Large screens that a line does not name were inactive. This is one part of a sample in which hits are shown more often than they occur. Rule as the data show it, unless noted: active = inhibition above about 50%; inactive = the rest.

CCCc1[nH]nc2c1C(c1cccnc1)C(C#N)=C(N)O2 (stereo not drawn)	none
COc1ccc(Nc2nc(-c3c[nH]c4ccccc34)cs2)cc1	L major viab 85
CCCc1cc(=O)[nH]c(SCC(=O)N(CCC#N)c2ccc3c(c2)OCCO3)n1	none (no result: DTT redox prof, L major viab, G6PDH CS, Diaph act CS, Diaphorase inh)
Cc1ccc(C(C)C)c(OCC(=O)Nn2c(=O)[nH]c3ccccc3c2=O)c1	L major viab 59.0
O=C(C[C@H]1C[C@H](C(=O)N2CCCCC2)[C@@]2(CCc3ccccc3)c3[nH]c4ccc(Cl)cc4c3CCN2C1=O)NCc1cccc(C(F)(F)F)c1	none (no result: DTT redox prof, L major viab, G6PDH CS, Diaph act CS, Diaphorase inh)
COc1cccc(-c2cnc(NCc3cc(Cl)ccc3O)n2C)c1	L major viab 63.5
C=CCSc1nnc2nc3[nH]c4c(C)cccc4c3nn12	L major viab 72
O=C1C2C3C=CC(C3)C2C(=O)N1CCN1CCN(Cc2ccc([N+](=O)[O-])cc2)CC1 (stereo not drawn)	L major viab 72
Nc1c(C(=O)OCC2CCCO2)c2nc3ccccc3nc2n1-c1ccc2c(c1)OCCO2 (stereo not drawn)	L major viab 54
Nc1nc(Nc2ccc(Cl)cc2)nc2ccccc12	L major viab 93
CCn1c2ccccc2n2c(=O)c(=O)n(CC(=O)Nc3ccc(C(C)C)cc3)nc12	none
COc1cc(OC)c(OC)cc1CN1CCN(Cc2ccco2)CC1	none (no result: DTT redox prof, L major viab, G6PDH CS, Diaph act CS, Diaphorase inh)
CNc1ccc(C(O)(C(F)(F)F)C(F)(F)F)cc1C(O)(C(F)(F)F)C(F)(F)F	L major viab 98
O=C(C1CCCN(CCCc2ccccc2)C1)N1CCCCC1 (stereo not drawn)	none
CCCc1[nH]nc2c1C(c1ccccc1OC)C(C#N)=C(N)O2 (stereo not drawn)	none
Cc1nc(N)sc1C(=O)N/N=C/c1ccccc1[N+](=O)[O-]	L major viab 92 (no result: PfGluPho inh)
Cc1ccc(C2(CCNCc3ccc(N(C)C)cc3)CCOC(C(C)C)C2)cc1 (stereo not drawn)	L major viab 100
CCOC(=O)C1CCN(c2c(C(=O)c3ccccc3)cnc3ccc(CC)cc23)CC1	L major viab 54.7
Cc1cc(C)c2nc(NC(=O)c3cccc(S(=O)(=O)N4CCc5ccccc54)c3)sc2c1	none
COc1ccc(N(CC(=O)NC2CCCCC2)C(=O)c2ccc(C)s2)c(OC)c1	none (no result: DTT redox prof, L major viab, G6PDH CS, Diaph act CS, Diaphorase inh)
CC(=O)c1cc(-c2ccccc2)n(CCC(=O)NC2CCCCCCC2)c1C	none
Cc1ccc(CC(NC(=O)c2ccccc2)C(=O)NC(C)C(=O)O)cc1 (stereo not drawn)	L major viab 84
CCCS(=O)(=O)N1CCN(CC2CC=CCC2)CC1 (stereo not drawn)	L major viab 76
Cc1cc(C)n2nc(/C(C#N)=C/c3ccccn3)c(C#N)c2n1	L major viab 97
O=C(Nc1cccn(Cc2c(F)cccc2Cl)c1=O)NC1CCCCC1	L major viab 80
COc1ccc(Cn2c(C)nc3c(c2=O)c2nc4ccccc4nc2n3Cc2ccco2)cc1	none (no result: DTT redox prof, L major viab, G6PDH CS, Diaph act CS, Diaphorase inh)
O=C1CN(C(=O)COc2ccc(F)cc2Br)c2ccccc2N1	none
CCCN1CCC(N2CCN(c3cccc(C(F)(F)F)c3)CC2)CC1	L major viab 100.2
Cc1nc2cc(Nc3nnc(-c4ccccc4)c4ccccc34)ccc2n1C	L major viab 88
CCOc1ccc2nc(N3C(=O)/C(=C/c4ccccc4)NC3=S)sc2c1	none
OC(COC(c1ccccc1)c1ccccc1)CN1CCOCC1 (stereo not drawn)	none
Cc1cc(OCCn2cc(/C(N)=N/O)c3ccccc32)ccc1Cl	none
O=C1c2ccc3c4c(ccc(c24)C(=O)N1CCCCO)C(=O)N(CCCCO)C3=O	L major viab 100
C=CCc1cccc(CNc2c(C)cc(C)cc2C)c1O	none
CN(C)c1ccc(Nc2nc(N)c3ccccc3n2)cc1	none (no result: DTT redox prof, L major viab, G6PDH CS, Diaph act CS, Diaphorase inh)
C=CCO/N=C(/C)c1c(O)c(CC)c(-c2ccccc2)n(-c2ccccc2)c1=O	L major viab 51.0
O=C(NCc1ccc2c(c1)OCO2)C1CCN(c2ccc(S(=O)(=O)N3CCCC3)cc2)CC1	L major viab 97.0
C=CCSc1nnc(NC(=O)c2cccc(S(=O)(=O)N(C)c3ccccc3)c2)s1	L major viab 63.2
CC(C)(OC(=O)c1ccc(F)cc1)c1cc2ccccc2c(=O)o1	none (no result: DTT redox prof, L major viab, G6PDH CS, Diaph act CS, Diaphorase inh)
O=C1C(c2c(O)[nH]c3ccccc23)=Nc2ccccc21	none (no result: DTT redox prof, L major viab)
O=c1ccc2cc(O)c(O)cc2o1	Diaphorase inh 61
O=C(CCCC(=O)OCC(Cl)=C(Cl)Cl)Nc1ccccc1	none
O=C1[C@H](Cc2ccccc2)NCC=CC[C@H](c2ccco2)N1Cc1ccccc1	none (no result: DTT redox prof, L major viab, G6PDH CS, Diaph act CS, Diaphorase inh)
Cc1cccc(/C(N)=N/OC(=O)N2CCOCC2)c1	L major viab 56.3
COC(OC)C1(CCc2ccccc2)NC(=O)NC1=O (stereo not drawn)	none (no result: DTT redox prof, L major viab, G6PDH CS, Diaph act CS, Diaphorase inh)
CNc1ccc(Br)cc(C(=O)/C=C/c2ccc3c(c2)OCO3)c1=O	L major viab 71.9, Diaphorase inh 56.7
COc1ccc(NS(=O)(=O)c2cccc(C(=O)NC3CCC(O)CC3)c2)cc1 (stereo not drawn)	none (no result: DTT redox prof, L major viab, G6PDH CS, Diaph act CS, Diaphorase inh)
CC(C)C(=O)Nc1cccc(C(=O)Nc2nnc(C(C)C)s2)c1	L major viab 53
CCN(CC)S(=O)(=O)c1cccc(NC(=O)C(=O)c2c(-c3ccccc3)cc3ccccn23)c1	L major viab 98
CCC(C)(C)c1nnc(NC(=O)c2ccc([N+](=O)[O-])cc2)s1	none
CCOC(=O)C1CCN(C(=O)COC(=O)c2ccccc2C(=O)c2ccc(Cl)cc2)CC1	none (no result: DTT redox prof, L major viab, G6PDH CS, Diaph act CS, Diaphorase inh)
C=CCc1cc(/C=C/c2nc(O)c([N+](=O)[O-])c(=O)[nH]2)cc(OC)c1O	Diaphorase inh 71
Cc1ccc(N(C(C)C(=O)O)S(=O)(=O)c2c(C)n[nH]c2C)cc1 (stereo not drawn)	none
c1ccc(-c2c[n+]3c(n2-c2ccccc2)CCC3)cc1	none (no result: DTT redox prof, L major viab, G6PDH CS, Diaph act CS, Diaphorase inh)
CC(=O)N/C(=C\c1cccc([N+](=O)[O-])c1)C(=O)NC1CCCCC1	L major viab 51.4
O=C(O)CSc1nnc(CSc2nc3ccccc3s2)n1-c1ccccc1	none
CC(=O)c1cccc2c(O)c(C3=Nc4ccccc4C3=O)[nH]c12	L major viab 99.3
CCOc1cc(C2C(C#N)=C(N)OC(C)=C2C(C)=O)c(Br)c(Br)c1OC(C)C (stereo not drawn)	L major viab 63.8
Cc1cc(C(=O)N2CCCC(Nc3ccccc3)C2)c2ccc(F)cc2n1 (stereo not drawn)	none (no result: DTT redox prof, L major viab, G6PDH CS, Diaph act CS, Diaphorase inh)
COc1ccc(-n2c(=O)c(CCC(=O)N(C)Cc3ccccc3C)nc3ccccc32)cc1	L major viab 66

Assay outcomes (PubChem BioAssay)
